# This is a sample that favours compounds with a hit; in the whole collection about 1.9% have one here.
# HGIII-sPLA2 inh: Inhibits HGIII-sPLA2 liposome hydrolysis, primary screen | Q9NZ20 | QFRET BODIPY PC-A2 liposome hydrolysis, fluorescence | inhibition, % at 12.2 µM | actives 0.56% (n = 370,000);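 active = inhibition above mean plus 3 SD of compounds lying within the high and low control bounds, cut at about 19% in these data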;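 note: 0% = median of test compound wells and 100% = no enzyme DMSO wells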
# PLC-gamma1 inh: PLC-gamma1 (human) inhibition, primary screen; P19174; purified PLC-gamma1, fluorogenic substrate, fluorescence; inhibition, % at 12.2 µM; actives 0.84% (n = 370,000); AID 720700; in the data active = inhibition above about 9.5%
# Target sequence (P19174 whole entry, looked up): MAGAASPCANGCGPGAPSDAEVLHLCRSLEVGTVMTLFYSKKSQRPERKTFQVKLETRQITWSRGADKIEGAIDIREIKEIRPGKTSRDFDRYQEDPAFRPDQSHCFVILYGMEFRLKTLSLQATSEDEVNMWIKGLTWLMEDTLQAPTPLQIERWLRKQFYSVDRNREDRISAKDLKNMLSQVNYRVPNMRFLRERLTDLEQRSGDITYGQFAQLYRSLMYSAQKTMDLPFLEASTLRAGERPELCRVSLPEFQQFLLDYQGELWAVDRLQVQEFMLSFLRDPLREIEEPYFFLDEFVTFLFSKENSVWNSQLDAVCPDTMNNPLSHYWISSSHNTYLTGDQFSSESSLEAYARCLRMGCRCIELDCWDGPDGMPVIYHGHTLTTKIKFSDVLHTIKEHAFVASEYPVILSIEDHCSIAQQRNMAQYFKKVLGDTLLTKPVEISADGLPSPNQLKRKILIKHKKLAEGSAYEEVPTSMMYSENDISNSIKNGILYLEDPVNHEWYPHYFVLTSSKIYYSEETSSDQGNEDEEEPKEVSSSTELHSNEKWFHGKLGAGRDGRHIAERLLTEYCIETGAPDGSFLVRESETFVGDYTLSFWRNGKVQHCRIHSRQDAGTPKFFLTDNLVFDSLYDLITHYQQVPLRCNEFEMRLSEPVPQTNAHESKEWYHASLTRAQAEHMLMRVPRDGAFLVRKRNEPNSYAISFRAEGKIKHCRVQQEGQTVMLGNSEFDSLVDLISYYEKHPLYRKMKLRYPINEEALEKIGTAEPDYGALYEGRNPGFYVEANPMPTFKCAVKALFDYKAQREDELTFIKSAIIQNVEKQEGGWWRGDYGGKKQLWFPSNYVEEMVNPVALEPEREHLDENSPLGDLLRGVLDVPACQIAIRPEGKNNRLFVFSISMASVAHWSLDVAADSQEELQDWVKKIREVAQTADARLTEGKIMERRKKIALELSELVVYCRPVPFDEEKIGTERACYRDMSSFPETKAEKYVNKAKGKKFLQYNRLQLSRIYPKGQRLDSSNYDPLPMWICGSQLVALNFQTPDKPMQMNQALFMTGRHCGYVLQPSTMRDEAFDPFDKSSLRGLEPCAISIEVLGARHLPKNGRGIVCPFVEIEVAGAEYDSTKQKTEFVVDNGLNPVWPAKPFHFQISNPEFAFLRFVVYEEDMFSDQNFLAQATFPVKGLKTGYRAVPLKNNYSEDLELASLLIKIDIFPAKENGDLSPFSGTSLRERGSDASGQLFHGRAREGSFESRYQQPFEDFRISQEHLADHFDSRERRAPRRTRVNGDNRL
# PLC-beta3 inh: PLC-beta3 (human) inhibition, primary screen; Purified PLC-beta3, fluorogenic substrate, fluorescence; actives 0.18% (n = 370,000); inhibition, % at 12.2 µM;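 note: 0% = median of compound wells on plate and 100% = full blocker control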
# Tb MetRS inh: Trypanosoma brucei MetRS inhibition; purified T. brucei MetRS, ATP depletion, Kinase-Glo luminescence; inhibition, % at 11.9 µM; actives 0.4% (n = 360,000);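 active = inhibition above a per-plate cutoff of the control wells' mean inhibition plus 3 SD, cut at about 5.5% in these data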;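 note: 0% = DMSO wells median and 100% = median of wells with control inhibitor compound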
#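 Test system: purified T. brucei MetRS enzyme. Also added: ATP, methionine and E. coli bulk tRNA substrates. Compound: 11.9 µM single point. Schedule: 15 min enzyme-compound preincubation, 2 h reaction, 10 min detection, 25 °C. Signal: luciferase luminescence of residual ATP, Kinase-Glo. Evaluation: percent inhibition versus plate control medians. Controls: DMSO wells, low control.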
# PLCgamma1 ctr: inhibits human PLC-gamma1 in PLC-beta3 counter-screen. shares compounds with PLC-gamma1 inh. purified PLC-gamma1, fluorogenic substrate, fluorescence. inhibition, % at 12.3 µM. actives 3.1% (n = 3,300). AID 743258; in the data active = inhibition above about 9.5%
# PLCbeta3 conf: human PLC-beta3 inhibition, confirmation; shares compounds with PLC-gamma1 inh; actives 1% (n = 3,300); AID 743261; inhibition, % at 12.3 µM; purified PLC-beta3, fluorogenic substrate fluorescence
# Starred values were filed as active, the others as inactive; · = no result given. Cut-off read from the data, not from the text of the source, unless noted: active = inhibition above about 11%; inactive = the rest.
SMILES,HGIII-sPLA2 inh,PLC-gamma1 inh,PLC-beta3 inh,Tb MetRS inh,PLCgamma1 ctr,PLCbeta3 conf
O=C(NCc1ccc(OC(F)(F)F)cc1)C1CCC(=O)N(C2CC2)C1 (stereo not given),8,11*,-3,0,-1,0
COC(=O)[C@]12C[C@H](CC(=O)NCCCN3CCCC3=O)C(=O)N(Cc3ccccc3)C1=C[C@H](C(C)C)O[C@@H]2C1CC1,6,0,2,·,·,·
CCC(C)Nc1nc2c(c(=O)[nH]c(=O)n2C)n1CCC(C)C (stereo not given),13,10*,11*,2,0,7
CCOC(=O)C1CCCN(C(=O)c2ccc3c(c2)CCO3)CC1 (stereo not given),-1,3,1,0,·,·
COC(=O)NCc1ccc(Cl)c(Cl)c1,10,12*,2,-1,-7,-3
C/C(=N\N=C(/N)SC1CC(=O)N(c2ccc(Cl)cc2)C1=O)c1cccs1 (stereo not given),-41,9.9*,3,0,5,6
COc1ccc(C2C(C(=O)Nc3ccc(Cl)c(Cl)c3)CCC(=O)N2c2ccc(OC)cc2)cc1 (stereo not given),6,0,0,·,·,·
C=CCN(C(=O)CNC(=O)c1cccs1)C(C(=O)NC1CCCCC1)c1cccnc1 (stereo not given),4,9.7*,8,0,8,5
COc1cc(OC)cc(C(=O)NNC(=O)c2cc3ccccc3cc2O)c1,10,-58,-81,0,·,·
COc1cc(C2C(C#N)=C(N)Oc3cc4c(cc32)OCO4)cc(OC)c1OC (stereo not given),-13,-5,-12,1,·,·
O=C(N1CCOCC1)N1CCN(Cc2ccccc2)CC1,12,10*,4,0,6,-12
CNc1c(NS(=O)(=O)c2ccc(OC)c(Cl)c2)c(=O)oc2ccccc12,-6,11*,-1,0,-9,-5
C[C@H](O)[C@@H]1CN2CCc3ccc(-c4ccc5c(c4)OCO5)cc3[C@@H]2C[C@@H]1N(C)C(=O)c1ccco1,-11,-1,0,·,·,·
CCCCC(=O)Nc1ccc(N2CCCC2)cc1,-4,-14,-13,-1,·,·
COC(=O)[C@H](CC(C)C)N(Cc1cn(Cc2ccc(C)cc2)nn1)S(=O)(=O)c1ccccc1Br,-10,1,0,·,·,·
COc1ccc(C2C(C(=O)NCc3ccccn3)CCC(=O)N2c2cc(OC)c(OC)c(OC)c2)cc1 (stereo not given),9,10*,-1,3,-1,2
COC(=O)C1=C(C)N(Cc2ccccc2C(F)(F)F)C(=NCc2ccccc2C(F)(F)F)NC1c1cccc(F)c1 (stereo not given),-10,6,8,·,·,·
Cc1ccc(N(CC(=O)NCc2ccncc2)S(C)(=O)=O)cc1Cl,-2,1,-1,-1,·,·
CC1(C(=O)NS(=O)(=O)c2cccc(Cl)c2)CCN1C(=O)Cc1ccc(-c2ccccc2)cc1 (stereo not given),-53,-2,-5,0,·,·
C[C@H](CO)N1C[C@H](C)[C@@H](CN(C)C(=O)Nc2ccc3c(c2)OCCO3)OCc2cn(nn2)CCCC1=O,5,-3,-21,·,·,·
CS(=O)(=O)N1CCN(c2ccccc2[N+](=O)[O-])CC1,6,15*,6,2,-4,-1
N#Cc1ccccc1S(=O)(=O)N1CCN(CC(O)CN2CCOCC2)CC1 (stereo not given),13,9.7*,0,0,-4,1
C=CCSC1=N/C(=C\c2cc(OCC)c(OC(C)=O)c([N+](=O)[O-])c2)C(=O)S1,0,12*,5,1,2,-1
Fc1cccc(CNC2CCC23CCC(c2ccccc2)CC3)c1 (stereo not given),1,-2,0,·,·,·
CNC(=O)C1Cc2c(-c3cccc(F)c3)ccnc2O1 (stereo not given),9,16*,4,0,-4,1
SMILES,HGIII-sPLA2 inh,PLC-gamma1 inh,PLC-beta3 inh,Tb MetRS inh,PLCgamma1 ctr,PLCbeta3 conf
CCC[C@H]1[C@@H](OC(=O)NCc2ccc(OC)cc2)CC[C@@]23CCCN2C(=O)CCC[C@@H]13,5,2,0,·,·,·
O=C(Nc1ccc(Cl)c(S(=O)(=O)N2CCOCC2)c1)c1cc2ccccc2oc1=O,5,0,2,0,·,·
CCCOc1ccc(C2C(=O)N(C3CCCCCC3)CC(=O)N2Cc2ccco2)cc1OC (stereo not given),-12,4,6,-1,·,·
CCSc1cc(N2CCCC2)nc(-c2ccc(C)cc2)n1,-8,4,5,0,·,·
Cn1c(CNC(=O)CNS(=O)(=O)c2ccccc2)cc(=O)n(C)c1=O,8,1,-3,0,·,·
OC(c1ccc(Cl)cc1)c1ncc(-c2cccc(C(F)(F)F)c2)[nH]1 (stereo not given),-5,6,4,0,·,·
COc1ccc(-n2cc(COC(=O)NCCc3ccccc3)nn2)cc1,5,-2,-1,·,·,·
Cc1ccc(C(=O)NNC(=O)c2cccc(C)c2)cc1,2,1,0,0,·,·
CCC1CCCCN1CCCNC(=O)c1cn(C)c2ccc(S(=O)(=O)N(C)C3CCCCC3)cc2c1=O (stereo not given),-16,12*,-9,0,-6,1
COc1cc(C(=O)Nc2cccc(-c3nc4ccccc4o3)c2C)cc(OC)c1OC,16,14*,4,-1,-6,0
CC(=O)c1cc(-c2ccc(-c3ccccc3)c(F)c2)c(=O)n2c1CCC2,9,-8,-18,·,·,·
Oc1ccc(C[C@H]2CN([C@@H](Cc3cccc(O)c3)CN3CCC[C@@H]3CN3C(=S)NC[C@@H]3Cc3ccccc3)C(=S)N2CC2CCCCC2)cc1,-4,10*,4,0,7,5
Cc1cnc(NC(=O)c2ccncc2)s1,11,11*,-5,0,-5,-2
CC1Cc2ccccc2N1C(=O)CSc1nc(-c2ccco2)cc(C(F)(F)F)n1 (stereo not given),-5,13*,1,1,-2,0
Cc1ccc(NS(=O)(=O)N2CCOCC2)cc1,9,12*,-2,0,-4,-1
O=Cc1c(-c2ccc(F)cc2)nc2ccccn12,5,11*,1,0,-6,0
CCN(CC)CCCNC1CCS(=O)(=O)C1 (stereo not given),1,1,3,0,·,·
COc1cc(OC)c(NC(=O)C(Sc2nc(C)cc(C)c2C#N)c2ccccc2)cc1Cl (stereo not given),6,0,-1,·,·,·
S=c1[nH]nc(-c2ccccc2)n1Cc1ccccc1,10,-2,-3,-1,·,·
CCOc1ccc2c(c1)C(=O)C(=O)N2CC1COc2ccccc2O1 (stereo not given),9,-1,-4,-1,·,·
CC1CCN(C(=O)c2ncn3c2C(=O)NC[C@H]3C)CC1,12,0,2,·,·,·
Cc1nc([N+](=O)[O-])c(Br)n1CC(=O)c1cccc([N+](=O)[O-])c1,-10,9.9*,6,1,9,-3
CC1(C(=O)NS(=O)(=O)c2cccc(Cl)c2)CCN1C(=O)Cc1ccsc1 (stereo not given),-2,10*,2,0,-9,-5
Nc1nccc2c1ncn2C1OC(CO)C(O)C1O (stereo not given),2,12*,12*,0,-2,0
COc1ccc(C(=O)Nc2ccc(S(=O)(=O)Nc3ncccn3)cc2)cc1OC,0,4,14*,0,-9,-5
CCCN1CCC(NC(=O)Nc2ccc(OC)c(OC)c2)CC1,5,10*,6,-2,-4,-4

# Bioassay records from PubChem BioAssay.
